The viability is a read-out of living cells in per cent, often relative to untreated cells. As a reminder, the inhibition is the change of the read-out against control, counted positive when it falls.

The text below walks through data of PubChem BioAssay.

Active and inactive are the calls of the source.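 Rule for the calls, unless noted: active = Her2 level under about 52% in both replicate screens, with viability over 70% of control (limit read from the data); inconclusive = Her2 under the limit in one screen only, or viability under 70%; inactive = Her2 level above the set limit.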

A short description of experiment [1]: Her2 expression decrease, cell viability multiplex – SKBR3 breast tumor cells, AlphaScreen, ATP viability, primary screen (AID 461).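 For Her2 level: lower value means less Her2 protein in the cells.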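 For viability: percent of carrier control wells set as 100% viability.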 The note with it: SKBR3 Her2 protein level, 18-24 h, measured here: SKBR3 viability, ATP luminescence, at 10 µM. (In Alpha technology, singlet oxygen from a donor bead excites a nearby acceptor bead.)
Experiment [2] has as its target Receptor tyrosine-protein kinase erbB-2 (Homo sapiens) (UniProt P04626). Described as above. As to conditions: 18-24 h, at 10 µM, stronger effect = lower value.
Experiment [3] in a line: reduced viability of SK-BR-3 breast cancer cells – cell-based, 24 h, human, pilot screen (AID 572;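 active = viability at or below 10% of carrier control in both of two separate runs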;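 note: compound exposure lasted between 18 and 24 h rather than exactly 24 h; 100% = carrier-treated control wells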). The note with it: SK-BR-3 viability, CellTiter-Glo luminescence, at 10 µM, stronger effect = lower value. A general note: ATP-based viability assays read luminescence as a measure of living cells.
A short description of experiment [4]: HUVEC growth inhibition – cell-based, human, primary screen (AID 575;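 active = viability at or below 30% in both replicate assays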;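 note: 100% = median of untreated cell wells with 0.1% DMSO on each plate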). The note with it: HUVEC proliferation, CellTiter-Glo luminescence, 72 h; at 10 µM; stronger effect = lower value. In outline:
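material = primary HUVEC, no more than 12 passages | input = 1250 cells per well | controls = vehicle and MePR control wells | measured by = CTG luminescence | times = 72 h compound incubation | format = collagen-coated 384-well format | read-out = % viability vs DMSO wells | doses = single 10 µM dose, 0.1% DMSO, from 5x medium stock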

The nature of experiment [5]: H69AR cell proliferation blockers – human, duplicate replicates, primary screen (AID 580;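 active = viability at or under a set limit in both replicates, limit being median viability minus 3 SD, cut at about 48% in these data, passing the limit was not always enough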;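 note: 100% = mean luminescence of untreated wells and 0% = no signal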). The note with it: H69AR lung tumor cells viability, ATP luminescence, 72 h; at 10 µM; stronger effect = lower value.
A short description of experiment [6]: MRP1 drug-resistance reversers in H69AR cells – cell-based, doxorubicin co-treatment, pilot screen (AID 601;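 active = viability loss from added drug above about 55%, and viability with drug at most 40%, in both replicates, limit read from the data, passing the limit was not always enough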). As to conditions: CellTiter-Glo, 72 h, at 10 µM; for differential viability (reversal): stronger effect = higher value.
The nature of experiment [7]: yeast transport mutant growth inhibition pilot in 384-well plates, post-Golgi transport modulator project (AID 636; in the data active = inhibition above about 31%). The note with it: absorbance 615 nm, about 18 h, stronger effect = higher value.
The nature of experiment [8]: growth suppression of yeast trafficking mutant, preliminary HTS, modulators of trafficking downstream of Golgi apparatus project, 1536-format plate, OD 615 nm (AID 637; in the data active = inhibition above about 30%). As to conditions: yeast transport mutant growth, absorbance 615 nm, 18 h; stronger effect = higher value.
Where [9] appears, read: H69AR cells + 2 uM doxorubicin, measured here: viability with 2 uM doxorubicin, stronger effect = lower value.
Setting [10] is: H69AR cells, compound alone cytotoxicity.

Receptor tyrosine-protein kinase erbB-2 (Homo sapiens), sequence (P04626 whole entry, looked up): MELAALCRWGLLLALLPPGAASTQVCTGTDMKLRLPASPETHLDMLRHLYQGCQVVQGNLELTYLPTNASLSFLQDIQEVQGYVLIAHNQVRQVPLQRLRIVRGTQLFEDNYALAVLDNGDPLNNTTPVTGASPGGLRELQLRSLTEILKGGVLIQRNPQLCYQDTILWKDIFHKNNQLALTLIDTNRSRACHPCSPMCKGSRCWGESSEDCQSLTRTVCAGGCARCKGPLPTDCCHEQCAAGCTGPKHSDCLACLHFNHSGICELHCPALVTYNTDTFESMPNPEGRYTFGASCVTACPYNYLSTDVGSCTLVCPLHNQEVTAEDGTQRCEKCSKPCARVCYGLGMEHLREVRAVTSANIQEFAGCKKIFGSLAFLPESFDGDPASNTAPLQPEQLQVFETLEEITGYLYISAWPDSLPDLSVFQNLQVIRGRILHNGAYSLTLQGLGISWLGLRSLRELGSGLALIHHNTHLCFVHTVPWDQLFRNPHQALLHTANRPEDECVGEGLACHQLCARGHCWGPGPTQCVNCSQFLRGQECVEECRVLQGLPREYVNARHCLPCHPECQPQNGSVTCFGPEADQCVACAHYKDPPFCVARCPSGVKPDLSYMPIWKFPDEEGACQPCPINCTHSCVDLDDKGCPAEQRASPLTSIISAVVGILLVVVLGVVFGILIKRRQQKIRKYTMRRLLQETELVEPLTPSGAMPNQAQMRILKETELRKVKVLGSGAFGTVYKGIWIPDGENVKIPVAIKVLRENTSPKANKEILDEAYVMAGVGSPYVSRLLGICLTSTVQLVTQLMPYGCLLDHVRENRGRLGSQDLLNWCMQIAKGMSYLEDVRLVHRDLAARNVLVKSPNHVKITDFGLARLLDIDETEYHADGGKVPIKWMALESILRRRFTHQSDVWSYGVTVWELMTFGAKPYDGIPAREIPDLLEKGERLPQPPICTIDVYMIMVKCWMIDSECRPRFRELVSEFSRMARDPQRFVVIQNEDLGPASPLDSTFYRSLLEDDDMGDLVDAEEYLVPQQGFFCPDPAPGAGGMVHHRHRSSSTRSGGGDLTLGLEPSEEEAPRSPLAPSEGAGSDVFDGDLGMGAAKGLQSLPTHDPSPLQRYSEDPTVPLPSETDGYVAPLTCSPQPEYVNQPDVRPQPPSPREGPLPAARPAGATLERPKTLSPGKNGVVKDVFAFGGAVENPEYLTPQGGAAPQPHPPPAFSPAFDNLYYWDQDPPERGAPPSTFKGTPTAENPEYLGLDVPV

For `O=C(O)c1cccc(NS(=O)(=O)c2ccc3nnn(O)c3c2)c1`, the viability in experiment [1] is 123%; in experiment [3] it was 123% (inactive); in experiment [4], 94.9% (inactive); in experiment [5], 102% (inactive); in experiment [6] (setting [9]) it was 98%; in experiment [6] (setting [10]), 102%. For the same molecule, in experiment [2], the Her2 level was 87% (inactive). Further, the differential viability (reversal) in experiment [6] (H69AR cells + 2 uM doxorubicin) is 3.63% (inactive). The inhibition in experiment [7] is -4.27% (inactive); in experiment [8], 5.71% (inactive).
On to `COc1ccc(C2c3sc(=O)[nH]c3SC3C4CCC(C4)C23)cc1` (stereo not given), for which the viability in experiment [1] is 99.5%; in experiment [3] it was 99.5% (inactive); in experiment [4], 80.1% (inactive); in experiment [5] it was 89.7% (inactive); in experiment [6] (setting [9]) it was 87.7%; in experiment [6] (setting [10]) it was 89.7%. For the same molecule, the Her2 level in experiment [2] is 94.5% (inactive). The differential viability (reversal) in experiment [6] (H69AR cells + 2 uM doxorubicin) is 1.93% (inactive). For the same molecule, the inhibition was 6.4% (inactive) in experiment [7] and 5.97% (inactive) in experiment [8].
Turning to `CC1=C(C#N)C(=O)NC(C)(C)C1`, the viability in experiment [1] is 114%; in experiment [3] it was 114% (inactive); in experiment [4], 91.8% (inactive); in experiment [5] it was 89.3% (inactive); in experiment [6] (setting [9]), 86.3%; in experiment [6] (setting [10]), 89.3%. For the same molecule, the Her2 level in experiment [2] is 102% (inactive). Further, the differential viability (reversal) in experiment [6] (H69AR cells + 2 uM doxorubicin) is 3.02% (inactive). Besides, the values for the inhibition in experiment [7] and in experiment [8] were -6% (inactive) and 1.8% (inactive), respectively.
Consider `COc1cc(NC(=O)Cc2cccs2)ccc1-n1cnnn1`, for which the viability in experiment [1] is 97%; in experiment [3], 97% (inactive); in experiment [4] it was 97% (inactive); in experiment [5] it was 102% (inactive); in experiment [6] (setting [9]) it was 94.4%; in experiment [6] (setting [10]), 102%. Besides, the Her2 level in experiment [2] was 95.5% (inactive). Moreover, the differential viability (reversal) in experiment [6] (H69AR cells + 2 uM doxorubicin) was 7.88% (inactive). For the same molecule, the inhibition is -6.13% (inactive) in experiment [7] and 1.29% (inactive) in experiment [8].
Regarding `C[N+]1=C2CCCCCN2C(O)(c2ccccc2)C1` (stereo not given), the viability is 97% in experiment [1]; 97% (inactive) in experiment [3]; 101% (inactive) in experiment [4]; 96.3% (inactive) in experiment [5]; 97.6% in experiment [6] (setting [9]); 96.3% in experiment [6] (setting [10]). Moreover, the Her2 level in experiment [2] is 85% (inactive). Further, the differential viability (reversal) in experiment [6] (H69AR cells + 2 uM doxorubicin) is -1.28% (inactive). The inhibition in experiment [7] is -0.79% (inactive); in experiment [8], 1.29% (inactive).
In the case of `CCOc1ccc2nc(NC(=O)CSc3nnnn3C3CCCCC3)sc2c1`, the viability was 92% in experiment [1]; 92% (inactive) in experiment [3]; 59.7% (inactive) in experiment [4]; 63.5% (inactive) in experiment [5]; 58.8% in experiment [6] (setting [9]); 63.5% in experiment [6] (setting [10]). Also, in experiment [2], the Her2 level is 108% (inactive). Also, the differential viability (reversal) in experiment [6] (H69AR cells + 2 uM doxorubicin) is 4.67% (inactive). For the same molecule, the inhibition in experiment [7] is 9.08% (inactive); in experiment [8] it was -0.33% (inactive).
Take `Cc1cc(C(=O)CN2C(=O)c3ccccc3C2=O)c(C)n1Cc1cccs1`: the viability is 122% in experiment [1]; 122% (inactive) in experiment [3]; 111% (inactive) in experiment [4]; 86.3% (inactive) in experiment [5]; 83% in experiment [6] (setting [9]); 86.3% in experiment [6] (setting [10]). Also, in experiment [2], the Her2 level was 99% (inactive). The differential viability (reversal) in experiment [6] (H69AR cells + 2 uM doxorubicin) is 3.23% (inactive). The figures for the inhibition in experiment [7] and in experiment [8] were -9.45% (inactive) and 0% (inactive), respectively.
On to `Cc1ccc(S(=O)(=O)C2(C(=O)Nc3cccnc3)CC2)cc1`, for which the viability was 92.5% in experiment [1]; 92.5% (inactive) in experiment [3]; 91.6% (inactive) in experiment [4]; 98.4% (inactive) in experiment [5]; 95.2% in experiment [6] (setting [9]); 98.4% in experiment [6] (setting [10]). Moreover, the Her2 level in experiment [2] was 96% (inactive). In addition, the differential viability (reversal) in experiment [6] (H69AR cells + 2 uM doxorubicin) was 3.19% (inactive). In addition, the inhibition in experiment [7] is -1.67% (inactive); in experiment [8] it was -8.67% (inactive).
As for `COc1cccc(-c2csc3nnc(SCC(=O)c4ccc(NC(C)=O)cc4)n23)c1`, the viability in experiment [1] was 108%; in experiment [3], 108% (inactive); in experiment [4], 92% (inactive); in experiment [5], 90% (inactive); in experiment [6] (setting [9]), 99.8%; in experiment [6] (setting [10]), 90%. In addition, the Her2 level in experiment [2] is 106% (inactive). For the same molecule, the differential viability (reversal) in experiment [6] (H69AR cells + 2 uM doxorubicin) was -9.79% (inactive). Besides, the inhibition in experiment [7] is -4.42% (inactive); in experiment [8], -0.66% (inactive).
On to `Cn1c(/C(C#N)=C/Nc2ccccn2)nc2ccccc21`, for which the viability in experiment [1] was 75%; in experiment [3], 75% (inactive); in experiment [4], 110% (inactive); in experiment [5], 73.5% (inactive); in experiment [6] (setting [9]) it was 85.9%; in experiment [6] (setting [10]), 73.5%. In addition, in experiment [2], the Her2 level was 106% (inactive). Moreover, in experiment [6] (H69AR cells + 2 uM doxorubicin), the differential viability (reversal) is -12.4% (inactive). Besides, the figures for the inhibition in experiment [7] and in experiment [8] were 4.47% (inactive) and 29.5% (inactive), respectively.
With `COc1ccc(CCn2c(=N)c(C#N)cc3c(=O)n4ccccc4nc32)cc1`, the viability was 95% in experiment [1]; 95% (inactive) in experiment [3]; 79.7% (inactive) in experiment [4]; 65.2% (inactive) in experiment [5]; 62.9% in experiment [6] (setting [9]); 65.2% in experiment [6] (setting [10]). Besides, the Her2 level in experiment [2] was 84.5% (inactive). Moreover, in experiment [6] (H69AR cells + 2 uM doxorubicin), the differential viability (reversal) is 2.31% (inactive). Besides, the inhibition was -8.78% (inactive) in experiment [7] and 5.17% (inactive) in experiment [8].
`COC(C)(C)c1cc(C(C)(C)C)nc(N)n1`: the viability in experiment [1] is 107%; in experiment [3], 107% (inactive); in experiment [4], 86.2% (inactive); in experiment [5] it was 89.9% (inactive); in experiment [6] (setting [9]), 91.2%; in experiment [6] (setting [10]), 89.9%. The Her2 level in experiment [2] was 109% (inactive). For the same molecule, the differential viability (reversal) in experiment [6] (H69AR cells + 2 uM doxorubicin) was -1.34% (inactive). Moreover, the inhibition in experiment [7] was -2.08% (inactive); in experiment [8], -4.75% (inactive).
Consider `COc1ccccc1Oc1coc2c(CN3CCN(C)CC3)c(O)ccc2c1=O`, for which the viability in experiment [1] is 102%; in experiment [3], 102% (inactive); in experiment [4], 96.1% (inactive); in experiment [5] it was 99.5% (inactive); in experiment [6] (setting [9]) it was 84.7%; in experiment [6] (setting [10]), 99.5%. The Her2 level in experiment [2] is 111% (inactive). Further, in experiment [6] (H69AR cells + 2 uM doxorubicin), the differential viability (reversal) is 14.9% (inactive). Besides, the inhibition in experiment [7] was -1.82% (inactive); in experiment [8], 1% (inactive).
`COC(=O)c1ccccc1NC(=O)CSc1nnnn1C1CCCCC1`: the viability in experiment [1] was 120%; in experiment [3], 120% (inactive); in experiment [4] it was 81.2% (inactive); in experiment [5], 85.9% (inactive); in experiment [6] (setting [9]) it was 85%; in experiment [6] (setting [10]), 85.9%. Besides, in experiment [2], the Her2 level was 112% (inactive). Also, in experiment [6] (H69AR cells + 2 uM doxorubicin), the differential viability (reversal) was 0.925% (inactive). Further, the results for the inhibition in experiment [7] and in experiment [8] were -5.6% (inactive) and -2.26% (inactive), respectively.
